For 2 compounds, inhibition, Activity and histamine release results are on record in ChEMBL document CHEMBL1155751, “Two phenanthraquinones from Dendrobium moniliforme” (J Nat Prod, 2001).

Each structure is given as a SMILES string. Calls of active or inactive are those of the source. No cut-off for these calls is given here.

Data set [1] has as its system N9. The data set can be described thus: Antiinflammatory activity in mouse N9 cells assessed as inhibition of LPS and IFN-gamma-induced TNFalpha formation at 3 uM treated 1 hr before LPS and IFN-gamma challenge measured after 24 hrs by ELISA. The following applies: N9, read-out: INH. On the technique in general: An ELISA detects its analyte on a solid surface through an enzyme-linked reagent.

The test system of data set [2] is Neutrophil. The data set can be described thus: Inhibition of secretagogue-induced beta-glucuronidase release in rat neutrophils at 30 uM treated 30 mins before secretagogue challenge measured after 15 mins. The class given is functional, cell-based.
The subject of data set [3] is Neutrophil. The data set can be described thus: Inhibition of secretagogue-induced histamine release in rat neutrophils at 30 uM treated 30 mins before secretagogue challenge measured after 15 mins. The class given is functional, cell-based.
In data set [4] the test system is RAW264.7. The data set is described as follows: Antiinflammatory activity in mouse RAW264.7 cells assessed as LPS-induced nitrite levels at 1 uM treated 1 hr before LPS challenge measured after 24 hrs by Griess reaction (Rvb=46.6 +/- 0.4). Format: functional. A digest of the protocol: (§1)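 RAW 264.7 cells were seeded at 2 × 10^5 cells/well in DMEM with 5% heat-inactivated FBS, penicillin and streptomycin, and left to adhere overnight. Cells got DMSO or compound at 37 °C for 1 h, then 1 µg/mL LPS (E. coli 0111:B4) for 24 h. Medium nitrite was read by Griess (550 nm, NaNO2 standard), TNF-α by ELISA and PGE2 by EIA. Means ± SEM, N = 3-4.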

Data set [5] concerns RAW264.7. The data set can be described thus: Cytotoxicity against mouse RAW264.7 cells assessed as LDH release. Format: cell-based. A general note: Release of lactate dehydrogenase indicates damage to the cell membrane.
Data set [6] deals with Neutrophil. The data set can be described thus: Inhibition of secretagogue-induced superoxide anion generation in rat neutrophils at 30 uM treated 30 mins before secretagogue challenge measured after 15 mins. The class given is functional, cell-based.
For data set [7], the system named is RAW264.7. The data set is described as follows: Antiinflammatory activity in mouse RAW264.7 cells assessed as inhibition of LPS-induced TNFalpha formation at 1 uM treated 1 hr before LPS challenge measured after 24 hrs by ELISA. Format: functional. A digest of the protocol:
as §1

Data set [8] relates to N9. The data set can be described thus: Cytotoxicity against mouse N9 cells assessed as LDH release. Format: cell-based.
The subject of data set [9] is RAW264.7. The data set is described as follows: Antiinflammatory activity in mouse RAW264.7 cells assessed as inhibition of LPS-induced prostaglandin E2 formation at 1 uM treated 1 hr before LPS challenge measured after 24 hrs by EIA. Format: functional. A digest of the protocol: as §1
The subject of data set [10] is Mast cell. The data set can be described thus: Inhibition of secretagogue-induced beta-glucuronidase release in Sprague-Dawley rat peritoneal mast cells at 30 uM treated 3 mins before secretagogue challenge measured after 15 mins.
For data set [11], the system named is Mast cell. The data set is described as follows: Inhibition of secretagogue-induced histamine release in Sprague-Dawley rat peritoneal mast cells at 30 uM […] secretagogue challenge measured after 15 mins. Format: functional. The following applies: read-out: INH, in the assay text read “3 mins before” for “30 mins before”. The method in brief: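 Peritoneal mast cells came from exsanguinated Sprague-Dawley rats by heparinized Tyrode's lavage, purified through 38% BSA, and resuspended at (1-1.5) × 10^6 cells/mL in Tyrode's with 0.1% BSA. Supernatant β-glucuronidase was read at 550 nm (phenolphthalein glucuronide, pH 4.5) and histamine by o-phthaldialdehyde fluorescence at 350/450 nm. Release is % of the Triton X-100 total.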

In data set [12] the test system is N9. The data set can be described thus: Antiinflammatory activity in mouse N9 cells assessed as inhibition of LPS and IFN-gamma-induced nitrite formation at 3 uM treated 1 hr before LPS and IFN-gamma challenge measured after 24 hrs by Griess reaction. The conditions noted are these: N9, read-out: INH.
Data set [13] deals with Mast cell. The data set is described as follows: Secretagogue-induced histamine release in Sprague-Dawley rat peritoneal mast cells at 30 uM treated 3 mins before secretagogue challenge measured after 15 mins.

As for `COC1=CC(=O)c2ccc3cc(OC)cc(O)c3c2C1=O` [DENBINOBIN], the inhibition at 3 µM turned out to be 70% with N9 [1] and 44% with N9 [12]. In addition, the result with Neutrophil [2], in the data set with Neutrophil [3] and in the data set with Neutrophil [6] was inactive. Further, the Activity with RAW264.7 [4] is 40.4 µM; with RAW264.7 [5] it was less than 10%; with N9 [8], less than 10%. For the same compound, the inhibition at 1 µM with RAW264.7 [7] came to 62%; in the data set on RAW264.7 [9], 43%. For the same compound, the results for the inhibition at 30 µM in the data set with Mast cell [10] and with Mast cell [11] were 40% and 39%, respectively.
In the data set on Mast cell [13], `CCN(CC)CCCC(C)Nc1c2ccc(Cl)cc2nc2ccc(OC)cc12` (centres undefined) [QUINACRINE] gave a histamine release at 30 µM of 18.4%. The inhibition at 30 µM with Mast cell [10] is 8.7%.
